Test results published in ChEMBL document CHEMBL3396970, “Synthesis and biological evaluation of novel 2,3-disubstituted quinoxaline derivatives as antileishmanial and antitrypanosomal agents” (Eur J Med Chem, 2015).

Assays:
[1] = tested on: Leishmania amazonensis; assay: Antileishmanial activity against promastigote stage of Leishmania amazonensis WHOM/BR/75/JOSEFA after 72 hrs by hemocytometry; assay type: functional, organism-based
[2] = Selectivity ratio of CC50 for mouse J774A1 cells to IC50 for promastigote stage of Leishmania amazonensis WHOM/BR/75/JOSEFA; assay type: ADME, cell-based, J774.A1; conditions: read-out: Ratio CC50/IC50
[3] = tested on: Trypanosoma cruzi; assay: Antitrypanosomal activity against epimastigote stage of Trypanosoma cruzi Y after 96 hrs by hemocytometry; assay type: functional, organism-based
Method in brief: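 Log-phase parasites (promastigotes 3-day, Warren's medium + 10% FBS, 25°C; epimastigotes 4-day, LIT + 10% FBS, 28°C) seeded at 1 × 10^6 cells/mL with compound (0.1-100 µM; DMSO ≤1%). Promastigotes read at 72 h, epimastigotes at 96 h, by hemocytometer counting. IC50 by nonlinear regression.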

[4] = Selectivity ratio of CC50 for monkey LLC-MK2 cells to IC50 for epimastigote stage of epimastigote stage of Trypanosoma cruzi Y; assay type: ADME, cell-based; conditions: read-out: Ratio CC50/IC50
[5] = tested on: Trypanosoma cruzi; assay: Antitrypanosomal activity against trypomastigote stage of Trypanosoma cruzi Y infected in monkey LLC-MK2 cells after 96 hrs by Pizzi-Brener method; assay type: functional, organism-based
[6] = Selectivity ratio of CC50 for monkey LLC-MK2 cells to EC50 for trypomastigote stage of Trypanosoma cruzi Y; assay type: ADME, cell-based; conditions: read-out: Ratio CC50/EC50
[7] = tested on: Leishmania amazonensis; assay: Antileishmanial activity against amastigote stage of Leishmania amazonensis WHOM/BR/75/JOSEFA infected in BALB/c mouse peritoneal macrophages after 72 hrs by Geimsa staining-based light microscopy; assay type: functional, organism-based
[8] = Selectivity ratio of CC50 for BALB/c mouse peritoneal macrophages to IC50 for amastigote stage of Leishmania amazonensis WHOM/BR/75/JOSEFA
[9] = tested on: Trypanosoma cruzi; assay: Antitrypanosomal activity against amastigote stage of Trypanosoma cruzi Y infected in monkey LLC-MK2 cells after 96 hrs by Geimsa staining-based light microscopy; assay type: functional, organism-based; conditions: LLC-MK2, 96 h
Method in brief: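 LLCMK2 monolayers (2.5 x 10^5 cells/mL, 24 h, 37 °C, 5% CO2) infected with trypomastigotes at 10 per host cell for 24 h, washed, treated with compound (0.1 to 50 μM) 96 h. Methanol-fixed, Giemsa-stained, 200 cells counted; survival index (% infected × amastigotes/cell); IC50 by nonlinear regression.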

[10] = Selectivity ratio of CC50 for monkey LLC-MK2 cells to IC50 for amastigote stage of Trypanosoma cruzi Y; assay type: ADME, cell-based; conditions: read-out: Ratio CC50/IC50
[11] = Selectivity ratio of CC50 to IC50 for promastigote stage of Leishmania amazonensis WHOM/BR/75/JOSEFA; parameters: reference not given here
[12] = Selectivity ratio of CC50 for monkey LLC-MK2 cells to IC50 for epimastigote stage of epimastigote stage of Trypanosoma cruzi Y
[13] = tested on: Trypanosoma cruzi; assay: Antitrypanosomal activity against trypomastigote stage of Trypanosoma cruzi Y infected in monkey LLC-MK2 cells after 24 hrs by Pizzi-Brener method; assay type: functional, organism-based; conditions: LLC-MK2, 24 h
Method in brief: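 Trypomastigotes harvested from infected LLCMK2 culture supernatant, 1 × 10^7 cells/mL with compound (0.1-50 µM), 24 h at 37°C, 5% CO2. Viability by motility (Pizzi–Brener); EC50 by nonlinear regression.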

[14] = tested on: Trypanosoma cruzi; assay: Antitrypanosomal activity against amastigote stage of Trypanosoma cruzi

SMILES: CCCCNc1nc2ccc(OC)cc2nc1S(C)(=O)=O
- IC50 [1]: 2.5 µM
- selectivity ratio [2]: 17.1
- IC50 [3]: 3.6 µM
- selectivity ratio [4]: 108
- EC50 [5]: 39.2 µM
- selectivity ratio [6]: 10
- IC50 [7]: 12.9 µM
- Ratio CC50/IC50 [8]: 3.3
- IC50 [9]: 14.3 µM
- selectivity ratio [10]: 27.3
- selectivity ratio [11]: 17.1
- selectivity ratio [12]: 108

SMILES: COc1ccc2nc(NCCO)c(S(C)(=O)=O)nc2c1
- IC50 [1]: 2.9 µM
- selectivity ratio [2]: 13.3
- IC50 [3]: 2.9 µM
- selectivity ratio [4]: 25.2
- EC50 [5]: 35.7 µM
- selectivity ratio [6]: 2
- IC50 [7]: 17.3 µM
- Ratio CC50/IC50 [8]: 2.2
- IC50 [9]: 40.5 µM
- selectivity ratio [10]: 1.8
- selectivity ratio [11]: 13.3
- selectivity ratio [12]: 25.2

SMILES: COc1ccc2nc(NC3CCCCC3)c([S+](C)[O-])nc2c1 (centres undefined)
- IC50 [1]: 2.5 µM
- selectivity ratio [2]: 8
- IC50 [3]: 2.5 µM
- selectivity ratio [4]: 72.8
- EC50 [5]: 25.4 µM
- selectivity ratio [6]: 7.1
- IC50 [7]: 7.3 µM
- Ratio CC50/IC50 [8]: 2.8
- IC50 [9]: 9.3 µM
- selectivity ratio [10]: 19.5
- selectivity ratio [11]: 8
- selectivity ratio [12]: 72.8

SMILES: O=C(Cn1ccnc1[N+](=O)[O-])NCc1ccccc1 [BENZNIDAZOLE]
- EC50 [13]: 3.4 µM
- IC50 [3]: 8.1 µM
- IC50 [14]: 26.1 µM
